The values below come from ChEMBL document CHEMBL2176950, “A frozen analogue approach to aminopyridinylimidazoles leading to novel and promising p38 MAP kinase inhibitors” (J Med Chem, 2012).

Active and inactive are the calls of the source. The rule behind the calls is not given here.

Assay [1] deals with T1, Mitogen-activated protein kinase 14 (Homo sapiens, UniProt Q16539). In words: Inhibition of p38alpha MAPK. The method, boiled down: (§1)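 p38 MAPK activity assay run by a previously published protocol. IC50 given as mean with SEM from three experiments. The activity coefficient is the IC50 of the SB203580 reference divided by the IC50 of the test compound.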
T1 sequence (Q16539 whole entry): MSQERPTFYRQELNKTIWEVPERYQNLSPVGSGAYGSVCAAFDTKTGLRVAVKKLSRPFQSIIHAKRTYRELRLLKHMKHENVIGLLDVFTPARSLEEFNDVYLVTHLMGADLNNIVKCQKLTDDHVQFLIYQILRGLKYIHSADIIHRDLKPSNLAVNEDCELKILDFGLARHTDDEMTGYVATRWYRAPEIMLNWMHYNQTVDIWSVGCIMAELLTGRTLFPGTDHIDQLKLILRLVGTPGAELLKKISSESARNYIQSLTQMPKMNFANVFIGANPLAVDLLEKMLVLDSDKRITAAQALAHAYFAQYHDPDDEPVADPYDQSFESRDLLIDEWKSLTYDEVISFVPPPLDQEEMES
Assay [2] concerns the target T1, Mitogen-activated protein kinase 14. In words: Ratio of SB203580 IC50 to compound IC50 for inhibition of p38alpha MAPK. An outline of the steps: as §1
The target of assay [3] is Mitogen-activated protein kinase 8 (Homo sapiens) (UniProt P45983). In words: Inhibition of JNK1 assessed as residual activity at 1000 nM.
Chain of Mitogen-activated protein kinase 8 (Homo sapiens) (P45983 whole entry): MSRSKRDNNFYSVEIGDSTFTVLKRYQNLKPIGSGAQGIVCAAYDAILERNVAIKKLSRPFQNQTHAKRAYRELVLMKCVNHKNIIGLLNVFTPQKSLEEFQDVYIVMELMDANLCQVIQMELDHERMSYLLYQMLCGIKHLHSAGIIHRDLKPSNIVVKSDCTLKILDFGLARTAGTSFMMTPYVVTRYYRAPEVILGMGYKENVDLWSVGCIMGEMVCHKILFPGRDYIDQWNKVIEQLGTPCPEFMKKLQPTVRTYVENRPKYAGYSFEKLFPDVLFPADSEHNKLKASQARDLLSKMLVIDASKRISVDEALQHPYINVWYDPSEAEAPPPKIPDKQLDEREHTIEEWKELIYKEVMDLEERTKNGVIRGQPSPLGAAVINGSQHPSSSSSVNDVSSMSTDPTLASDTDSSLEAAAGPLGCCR
The target in assay [4] is TRAF2 and NCK-interacting protein kinase (Homo sapiens) (UniProt Q9UKE5). In words: Inhibition of KIAA0551 assessed as residual activity at 1000 nM.
Chain of TRAF2 and NCK-interacting protein kinase (Homo sapiens) (Q9UKE5 whole entry, looked up): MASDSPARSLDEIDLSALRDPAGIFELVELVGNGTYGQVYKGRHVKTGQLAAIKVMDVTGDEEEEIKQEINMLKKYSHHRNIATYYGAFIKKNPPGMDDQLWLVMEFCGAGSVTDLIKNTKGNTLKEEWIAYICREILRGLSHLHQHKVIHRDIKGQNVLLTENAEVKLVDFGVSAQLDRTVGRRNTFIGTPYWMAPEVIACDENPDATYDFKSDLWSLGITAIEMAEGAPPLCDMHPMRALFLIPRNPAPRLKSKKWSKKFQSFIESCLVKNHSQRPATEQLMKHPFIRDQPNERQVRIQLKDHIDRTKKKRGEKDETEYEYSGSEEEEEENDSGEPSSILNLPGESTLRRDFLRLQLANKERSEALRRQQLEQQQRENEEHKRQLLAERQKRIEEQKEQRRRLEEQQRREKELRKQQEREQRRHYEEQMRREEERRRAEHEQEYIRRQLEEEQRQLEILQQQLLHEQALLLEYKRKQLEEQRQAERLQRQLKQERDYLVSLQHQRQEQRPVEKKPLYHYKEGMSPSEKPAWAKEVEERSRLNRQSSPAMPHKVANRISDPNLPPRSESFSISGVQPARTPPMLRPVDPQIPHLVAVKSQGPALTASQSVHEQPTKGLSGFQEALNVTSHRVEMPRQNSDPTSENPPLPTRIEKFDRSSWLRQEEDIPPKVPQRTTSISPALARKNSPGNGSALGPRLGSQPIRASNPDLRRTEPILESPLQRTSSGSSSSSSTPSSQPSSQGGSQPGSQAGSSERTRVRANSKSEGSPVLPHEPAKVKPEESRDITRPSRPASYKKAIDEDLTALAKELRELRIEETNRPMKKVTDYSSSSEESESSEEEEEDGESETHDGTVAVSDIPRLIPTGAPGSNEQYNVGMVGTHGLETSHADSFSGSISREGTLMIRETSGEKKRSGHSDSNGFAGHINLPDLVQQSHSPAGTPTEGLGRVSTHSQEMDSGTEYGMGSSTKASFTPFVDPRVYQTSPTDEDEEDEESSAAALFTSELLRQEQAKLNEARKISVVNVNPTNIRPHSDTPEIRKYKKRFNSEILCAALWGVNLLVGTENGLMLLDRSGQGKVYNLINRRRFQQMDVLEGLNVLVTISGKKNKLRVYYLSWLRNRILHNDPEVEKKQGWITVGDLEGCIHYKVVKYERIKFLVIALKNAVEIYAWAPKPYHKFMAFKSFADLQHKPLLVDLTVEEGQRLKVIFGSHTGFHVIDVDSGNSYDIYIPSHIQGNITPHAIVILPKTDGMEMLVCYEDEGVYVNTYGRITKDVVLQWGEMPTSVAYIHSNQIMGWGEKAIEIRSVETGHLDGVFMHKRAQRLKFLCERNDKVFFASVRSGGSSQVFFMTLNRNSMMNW
Assay [5] addresses T2, Cyclin-G-associated kinase (Homo sapiens) (UniProt O14976).
T2 sequence (whole entry): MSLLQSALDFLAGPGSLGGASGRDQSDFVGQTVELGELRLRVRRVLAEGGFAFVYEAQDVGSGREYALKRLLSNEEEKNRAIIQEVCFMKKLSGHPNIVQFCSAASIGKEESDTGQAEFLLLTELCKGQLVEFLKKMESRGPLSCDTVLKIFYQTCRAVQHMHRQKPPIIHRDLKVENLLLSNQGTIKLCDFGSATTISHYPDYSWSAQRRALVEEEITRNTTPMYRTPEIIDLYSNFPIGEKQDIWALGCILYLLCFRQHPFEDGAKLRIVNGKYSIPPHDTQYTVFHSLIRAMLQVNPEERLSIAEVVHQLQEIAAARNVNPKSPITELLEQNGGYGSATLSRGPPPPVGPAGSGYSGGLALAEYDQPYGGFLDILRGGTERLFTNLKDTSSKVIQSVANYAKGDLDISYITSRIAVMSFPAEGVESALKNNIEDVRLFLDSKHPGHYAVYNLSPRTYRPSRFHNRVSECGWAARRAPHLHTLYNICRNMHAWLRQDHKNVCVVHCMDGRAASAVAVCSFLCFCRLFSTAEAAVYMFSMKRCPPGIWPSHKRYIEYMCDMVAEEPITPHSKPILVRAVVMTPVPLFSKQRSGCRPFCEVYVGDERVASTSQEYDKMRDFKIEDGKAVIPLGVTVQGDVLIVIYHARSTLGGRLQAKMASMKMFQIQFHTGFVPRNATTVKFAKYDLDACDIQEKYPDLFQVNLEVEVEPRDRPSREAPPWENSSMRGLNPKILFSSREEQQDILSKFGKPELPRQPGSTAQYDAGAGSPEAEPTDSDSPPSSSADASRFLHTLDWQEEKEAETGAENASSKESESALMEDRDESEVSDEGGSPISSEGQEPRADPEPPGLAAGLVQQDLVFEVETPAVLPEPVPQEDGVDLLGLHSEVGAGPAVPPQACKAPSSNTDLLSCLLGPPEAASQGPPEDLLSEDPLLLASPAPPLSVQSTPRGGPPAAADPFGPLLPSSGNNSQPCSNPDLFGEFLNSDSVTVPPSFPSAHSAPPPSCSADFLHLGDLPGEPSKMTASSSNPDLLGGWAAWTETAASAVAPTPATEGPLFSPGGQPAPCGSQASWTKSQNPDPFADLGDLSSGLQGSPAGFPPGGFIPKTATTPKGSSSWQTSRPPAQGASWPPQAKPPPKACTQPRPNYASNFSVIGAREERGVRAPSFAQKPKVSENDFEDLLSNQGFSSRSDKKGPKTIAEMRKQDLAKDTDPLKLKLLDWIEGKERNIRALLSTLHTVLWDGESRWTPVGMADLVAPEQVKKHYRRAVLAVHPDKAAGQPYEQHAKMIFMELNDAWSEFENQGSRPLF
In words: Inhibition of GAK assessed as residual activity at 1000 nM.

The target in assay [6] is Receptor-interacting serine/threonine-protein kinase 2 (Homo sapiens) (UniProt O43353). In words: Inhibition of RIPK2 assessed as residual activity at 1000 nM.
Chain of Receptor-interacting serine/threonine-protein kinase 2 (Homo sapiens) (O43353 whole entry): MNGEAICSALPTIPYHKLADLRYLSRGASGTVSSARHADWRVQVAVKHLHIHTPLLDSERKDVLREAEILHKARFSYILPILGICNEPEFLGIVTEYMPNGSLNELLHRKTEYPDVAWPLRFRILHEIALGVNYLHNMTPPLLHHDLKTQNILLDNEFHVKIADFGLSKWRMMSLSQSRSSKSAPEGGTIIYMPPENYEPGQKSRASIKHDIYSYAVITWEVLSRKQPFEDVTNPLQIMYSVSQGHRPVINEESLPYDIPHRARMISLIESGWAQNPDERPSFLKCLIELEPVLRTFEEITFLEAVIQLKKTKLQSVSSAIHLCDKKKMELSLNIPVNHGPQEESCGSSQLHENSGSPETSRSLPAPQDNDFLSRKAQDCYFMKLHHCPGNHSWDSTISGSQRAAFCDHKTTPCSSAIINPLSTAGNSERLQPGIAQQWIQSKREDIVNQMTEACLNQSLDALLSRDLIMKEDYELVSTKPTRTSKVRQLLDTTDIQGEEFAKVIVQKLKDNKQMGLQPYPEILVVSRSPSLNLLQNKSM
The target in assay [7] is Mitogen-activated protein kinase 9 (Homo sapiens) (UniProt P45984). In words: Inhibition of JNK2 assessed as residual activity at 1000 nM.
The target in assay [8] is T3, Serine/threonine-protein kinase 36 (Homo sapiens) (UniProt Q9NRP7).
T3 sequence (whole entry): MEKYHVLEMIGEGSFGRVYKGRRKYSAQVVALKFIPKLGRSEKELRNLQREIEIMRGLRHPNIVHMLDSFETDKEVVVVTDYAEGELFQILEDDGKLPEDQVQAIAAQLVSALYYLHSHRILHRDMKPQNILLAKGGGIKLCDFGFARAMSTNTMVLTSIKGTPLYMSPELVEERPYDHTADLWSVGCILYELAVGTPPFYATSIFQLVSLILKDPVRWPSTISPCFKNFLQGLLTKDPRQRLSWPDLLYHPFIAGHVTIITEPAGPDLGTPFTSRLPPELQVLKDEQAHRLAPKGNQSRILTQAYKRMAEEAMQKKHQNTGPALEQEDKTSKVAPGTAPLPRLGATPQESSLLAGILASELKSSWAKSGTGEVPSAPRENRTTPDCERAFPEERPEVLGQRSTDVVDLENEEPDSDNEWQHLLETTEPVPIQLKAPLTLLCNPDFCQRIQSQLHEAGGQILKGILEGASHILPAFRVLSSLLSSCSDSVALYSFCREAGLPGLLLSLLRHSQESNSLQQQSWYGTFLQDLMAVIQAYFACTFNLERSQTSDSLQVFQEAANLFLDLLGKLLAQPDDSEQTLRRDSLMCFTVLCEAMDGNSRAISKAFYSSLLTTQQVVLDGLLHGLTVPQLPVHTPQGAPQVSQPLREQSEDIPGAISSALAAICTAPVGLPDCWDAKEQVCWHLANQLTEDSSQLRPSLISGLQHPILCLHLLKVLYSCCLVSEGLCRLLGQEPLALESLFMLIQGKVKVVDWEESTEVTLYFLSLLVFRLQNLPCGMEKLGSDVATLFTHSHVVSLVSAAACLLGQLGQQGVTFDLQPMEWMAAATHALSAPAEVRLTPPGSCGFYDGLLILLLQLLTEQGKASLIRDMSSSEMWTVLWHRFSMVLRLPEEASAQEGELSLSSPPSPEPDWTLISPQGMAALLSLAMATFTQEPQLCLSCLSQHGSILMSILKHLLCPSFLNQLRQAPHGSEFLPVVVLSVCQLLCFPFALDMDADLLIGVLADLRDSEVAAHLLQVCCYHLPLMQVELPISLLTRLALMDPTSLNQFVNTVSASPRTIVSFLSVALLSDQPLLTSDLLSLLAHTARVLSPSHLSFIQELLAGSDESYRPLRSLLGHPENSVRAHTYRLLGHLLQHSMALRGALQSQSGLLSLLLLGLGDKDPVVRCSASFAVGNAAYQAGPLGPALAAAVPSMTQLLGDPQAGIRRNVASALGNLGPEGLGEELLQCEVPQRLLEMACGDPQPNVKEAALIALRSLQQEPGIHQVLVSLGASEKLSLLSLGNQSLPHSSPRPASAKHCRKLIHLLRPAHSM
In words: Inhibition of STK36 assessed as residual activity at 1000 nM.

Assay [9] concerns the target T1, Mitogen-activated protein kinase 14. In words: Inhibition of MAPK14 assessed as residual activity at 1000 nM.
Assay [10] addresses Mitogen-activated protein kinase 11 (Homo sapiens) (UniProt Q15759). In words: Inhibition of MAPK11 assessed as residual activity at 1000 nM.
For assay [11], the target named is Protein-tyrosine kinase 6 (Homo sapiens) (UniProt Q13882). In words: Inhibition of PTK6 assessed as residual activity at 1000 nM.
Chain of Protein-tyrosine kinase 6 (Homo sapiens) (Q13882 whole entry, looked up): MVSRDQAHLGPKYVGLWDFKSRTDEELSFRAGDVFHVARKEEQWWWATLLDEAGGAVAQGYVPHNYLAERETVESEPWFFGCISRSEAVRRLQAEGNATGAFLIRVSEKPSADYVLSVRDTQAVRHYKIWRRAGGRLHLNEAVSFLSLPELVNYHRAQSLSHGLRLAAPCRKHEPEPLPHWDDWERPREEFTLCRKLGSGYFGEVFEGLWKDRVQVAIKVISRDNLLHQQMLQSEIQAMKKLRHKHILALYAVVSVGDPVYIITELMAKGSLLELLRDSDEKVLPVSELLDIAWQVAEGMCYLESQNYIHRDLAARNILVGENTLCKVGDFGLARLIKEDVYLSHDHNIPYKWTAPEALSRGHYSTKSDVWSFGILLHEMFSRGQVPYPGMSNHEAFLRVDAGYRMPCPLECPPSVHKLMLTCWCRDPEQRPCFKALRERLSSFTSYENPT
Assay [12] deals with T4, Mitogen-activated protein kinase 12 (Homo sapiens) (UniProt P53778).
T4 sequence (whole entry): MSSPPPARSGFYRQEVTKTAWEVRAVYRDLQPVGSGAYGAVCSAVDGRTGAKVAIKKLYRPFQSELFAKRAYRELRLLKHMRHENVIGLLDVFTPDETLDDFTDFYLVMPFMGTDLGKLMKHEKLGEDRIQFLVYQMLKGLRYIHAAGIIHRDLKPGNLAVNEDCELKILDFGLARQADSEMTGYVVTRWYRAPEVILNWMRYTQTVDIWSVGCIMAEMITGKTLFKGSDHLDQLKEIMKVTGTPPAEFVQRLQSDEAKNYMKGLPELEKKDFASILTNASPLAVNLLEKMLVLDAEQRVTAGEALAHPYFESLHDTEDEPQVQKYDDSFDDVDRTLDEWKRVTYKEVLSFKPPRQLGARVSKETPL
To be noted: 1000 nM.

For assay [13], the target named is Tyrosine-protein kinase FRK (Homo sapiens) (UniProt P42685). In words: Inhibition of FRK assessed as residual activity at 1000 nM.
Chain of Tyrosine-protein kinase FRK (Homo sapiens) (P42685 whole entry): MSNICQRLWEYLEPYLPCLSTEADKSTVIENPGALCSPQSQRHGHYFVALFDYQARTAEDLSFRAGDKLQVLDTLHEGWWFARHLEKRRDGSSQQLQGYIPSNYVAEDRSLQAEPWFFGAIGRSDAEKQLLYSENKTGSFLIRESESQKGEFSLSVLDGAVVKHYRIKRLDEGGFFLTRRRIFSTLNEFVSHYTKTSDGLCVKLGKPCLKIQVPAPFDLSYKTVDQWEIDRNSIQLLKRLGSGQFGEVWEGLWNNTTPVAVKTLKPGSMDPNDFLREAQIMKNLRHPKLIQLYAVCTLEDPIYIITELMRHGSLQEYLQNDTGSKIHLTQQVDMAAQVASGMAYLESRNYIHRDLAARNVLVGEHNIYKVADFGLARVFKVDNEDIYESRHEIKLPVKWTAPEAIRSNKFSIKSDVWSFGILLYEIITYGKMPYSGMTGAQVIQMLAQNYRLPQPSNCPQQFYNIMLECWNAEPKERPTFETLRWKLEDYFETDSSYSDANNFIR
In assay [14] the target is Mitogen-activated protein kinase 10 (Homo sapiens) (UniProt P53779). In words: Inhibition of JNK3 assessed as residual activity at 1000 nM.
Chain of Mitogen-activated protein kinase 10 (Homo sapiens) (P53779 whole entry): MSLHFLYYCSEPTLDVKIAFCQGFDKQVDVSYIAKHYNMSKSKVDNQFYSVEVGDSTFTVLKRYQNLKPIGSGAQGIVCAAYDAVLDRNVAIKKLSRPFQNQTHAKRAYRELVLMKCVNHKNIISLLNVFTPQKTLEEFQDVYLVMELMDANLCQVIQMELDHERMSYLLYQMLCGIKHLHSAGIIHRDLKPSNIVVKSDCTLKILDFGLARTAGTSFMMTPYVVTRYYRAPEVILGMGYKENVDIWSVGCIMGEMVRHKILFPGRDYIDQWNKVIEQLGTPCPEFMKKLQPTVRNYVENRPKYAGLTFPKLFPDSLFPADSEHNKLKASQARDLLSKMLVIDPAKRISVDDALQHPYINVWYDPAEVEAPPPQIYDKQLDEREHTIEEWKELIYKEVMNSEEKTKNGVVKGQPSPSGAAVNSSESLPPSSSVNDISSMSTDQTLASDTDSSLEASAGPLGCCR
Assay [15] concerns the target Proto-oncogene tyrosine-protein kinase Src (Homo sapiens) (UniProt P12931). In words: Inhibition of SRC assessed as residual activity at 1000 nM.

Chain of Mitogen-activated protein kinase 11 (Homo sapiens) (Q15759 whole entry): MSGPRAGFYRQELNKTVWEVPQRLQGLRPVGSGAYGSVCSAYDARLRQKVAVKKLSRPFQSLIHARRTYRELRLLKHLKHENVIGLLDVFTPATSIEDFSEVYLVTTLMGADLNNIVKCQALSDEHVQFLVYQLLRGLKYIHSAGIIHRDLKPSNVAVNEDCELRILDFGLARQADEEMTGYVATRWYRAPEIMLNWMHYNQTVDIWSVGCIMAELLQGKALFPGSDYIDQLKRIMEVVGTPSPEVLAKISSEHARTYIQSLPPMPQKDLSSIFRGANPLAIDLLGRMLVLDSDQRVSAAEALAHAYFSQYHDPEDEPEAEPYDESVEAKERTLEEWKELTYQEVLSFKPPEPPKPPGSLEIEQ
Chain of Proto-oncogene tyrosine-protein kinase Src (Homo sapiens) (P12931 2-536 limits assumed): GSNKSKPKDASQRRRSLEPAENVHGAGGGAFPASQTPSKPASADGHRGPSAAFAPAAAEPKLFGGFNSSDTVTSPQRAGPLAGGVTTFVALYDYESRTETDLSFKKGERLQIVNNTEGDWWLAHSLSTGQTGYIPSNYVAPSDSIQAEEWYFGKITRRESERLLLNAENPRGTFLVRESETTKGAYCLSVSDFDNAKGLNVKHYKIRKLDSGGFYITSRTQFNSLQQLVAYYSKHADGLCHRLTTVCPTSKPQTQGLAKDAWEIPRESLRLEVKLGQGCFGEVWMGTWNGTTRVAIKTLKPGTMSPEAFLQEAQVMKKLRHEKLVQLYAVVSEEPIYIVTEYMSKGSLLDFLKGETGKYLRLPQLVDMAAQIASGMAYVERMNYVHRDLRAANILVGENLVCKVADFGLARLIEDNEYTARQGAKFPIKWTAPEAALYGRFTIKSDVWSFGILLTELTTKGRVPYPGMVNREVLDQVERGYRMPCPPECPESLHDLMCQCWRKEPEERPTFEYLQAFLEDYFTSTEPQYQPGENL

With `Fc1ccc(-c2nc(-c3ccccc3)[nH]c2-c2ncnc3[nH]ccc23)cc1`, the IC50 (commonly the concentration that gives 50% inhibition) in [1] is 2600 nM. Further, the Ratio IC50 in assay [2] was found to be 0.03. For `C[S+]([O-])c1ccc(-c2nc(-c3ccnc4[nH]c(-c5ccccc5)cc34)c(-c3ccc(F)cc3)[nH]2)cc1` (stereo not given), 8 nM corresponded to half-maximal inhibition in assay [1] (IC50).

Regarding `CSc1ccc(-c2nc(-c3ccnc4[nH]c(-c5ccccc5)cc34)c(-c3ccc(F)cc3)[nH]2)cc1`, 39 nM corresponded to half-maximal inhibition in assay [1] (IC50). Consider `Fc1ccc(-c2nc(-c3ccccc3)[nH]c2-c2ccnc3[nH]c(C4CCCCC4)cc23)cc1`, for which, in [2], the Ratio IC50 stood at 2.07.

On to `CSc1ccc(-c2nc(-c3ccc(F)cc3)c(-c3ccnc4[nH]c(-c5ccccc5)cc34)[nH]2)cc1`, for which the Ratio IC50 in assay [2] turned out to be 0.97. `COCn1c(-c2ccccc2)nc(-c2ccc(F)cc2)c1-c1ccnc2[nH]ccc12` returned an IC50 in assay [1] of 451 nM. Besides, the Ratio IC50 in assay [2] turned out to be 0.18. The molecule `COc1cc(-c2nc(-c3ccnc4[nH]c(-c5ccccc5)cc34)c(-c3ccc(F)cc3)[nH]2)cc(OC)c1OC` registered an IC50 in assay [1] of 290 nM. Regarding `Fc1ccc(-c2nc(-c3ccccc3)[nH]c2-c2ccnc3[nH]c(-c4ccccc4)cc23)cc1`, in [2], the Ratio IC50 was 2.38. For the molecule `Fc1ccc(-c2[nH]c(-c3ccccc3)nc2-c2ccnc3[nH]c(-c4ccccc4)cc23)cc1`, in assay [1], the IC50 was determined as 16 nM. In the case of `Fc1ccc(-c2[nH]c(-c3ccccc3)nc2-c2ccnc3[nH]c(C4CCCCC4)cc23)cc1`, the IC50 in [1] stood at 15 nM.

Take `Fc1ccc(-c2nc(-c3ccccc3)[nH]c2-c2ccnc3[nH]c(Cc4ccccc4)cc23)cc1`: in [1], the IC50 turned out to be 345 nM. Also, the Ratio IC50 in [2] worked out at 0.07. Turning to `Fc1ccc(-c2nc(-c3ccccc3)[nH]c2-c2ccnc3[nH]ccc23)cc1`, the Ratio IC50 in assay [2] worked out at 0.47. As for `Oc1ccc(-c2nc(-c3ccc(F)cc3)c(-c3ccncc3)[nH]2)cc1`, the inhibition result in assay [3], in assay [4], in [5], in assay [6], in assay [7] and in [8] was “Active” in each case. The inhibition entry in assay [9], in [10], in [11], in assay [12], in assay [13] and in [14] was “Active” in each case. In assay [1], `COc1ccc(-c2nc(-c3ccnc4[nH]c(-c5ccccc5)cc34)c(-c3ccc(F)cc3)[nH]2)cc1` displayed an IC50 of 70 nM. Consider `Fc1ccc(-c2nc(-c3ccccc3)[nH]c2-c2ccnc3[nH]c4ccccc4c23)cc1`, for which the Ratio IC50 in assay [2] is 0.55.

As for `Oc1ccc(-c2nc(-c3ccnc4[nH]c(-c5ccccc5)cc34)c(-c3ccc(F)cc3)[nH]2)cc1`, the IC50 in assay [1] was determined as 3 nM.

Take `Oc1ccc(-c2nc(-c3ccc(F)cc3)c(-c3ccnc4[nH]c(-c5ccccc5)cc34)[nH]2)cc1`: the Activity in assay [4] was determined as 17%; in assay [5], 7.7%; in [6], 3.2%; in [8], 4.8%; in assay [9], 8.9%; in assay [10], 2.5%. The Activity in [15] was found to be 28%. The Ratio IC50 in assay [2] was determined as 19.7.

On to `Fc1ccc(-c2nc(-c3ccccc3)[nH]c2-c2ncnc3[nH]cnc23)cc1`, for which, in assay [1], half-maximal inhibition (IC50) required 740 nM. In addition, the Ratio IC50 in assay [2] was 0.1. With `Fc1ccc(-c2[nH]c(-c3ccccc3)nc2-c2ccncc2)cc1`, in assay [2], the Ratio IC50 was 0.33. Consider `COc1cc(-c2nc(-c3ccc(F)cc3)c(-c3ccnc4[nH]c(-c5ccccc5)cc34)[nH]2)cc(OC)c1OC`, for which the Ratio IC50 in [2] stood at 0.12.

In assay [1], `COCn1c(-c2ccccc2)nc(-c2ccc(F)cc2)c1-c1ncnc2[nH]cnc12` had an IC50 of 2990 nM. Besides, in assay [2], the Ratio IC50 was found to be 0.01. `Fc1ccc(-c2[nH]c(-c3ccccc3)nc2-c2ccnc3[nH]c4ccccc4c23)cc1` yielded an IC50 in assay [1] of 153 nM. As to `Fc1ccc(-c2[nH]c(-c3ccccc3)nc2-c2ccnc3[nH]ccc23)cc1`, 108 nM corresponded to half-maximal inhibition in assay [1] (IC50).

Turning to `C[S+]([O-])c1ccc(-c2nc(-c3ccc(F)cc3)c(-c3ccnc4[nH]c(-c5ccccc5)cc34)[nH]2)cc1` (stereo not given), the Ratio IC50 in [2] worked out at 4.75. As for `COc1ccc(-c2nc(-c3ccc(F)cc3)c(-c3ccnc4[nH]c(-c5ccccc5)cc34)[nH]2)cc1`, in [2], the Ratio IC50 worked out at 0.67. In [1], `CS(=O)(=O)c1ccc(-c2nc(-c3ccc(F)cc3)c(-c3ccnc4[nH]c(-c5ccccc5)cc34)[nH]2)cc1` registered a half-maximal inhibitory concentration (IC50) of 11 nM. Besides, in [2], the Ratio IC50 was 3.46.
